Activity calls are given as the source filed them. The rule behind the calls is not given here.
Tests used:
[1] = molecular target: Bromodomain and WD repeat-containing protein 1 (Homo sapiens) (UniProt Q9NSI6); experiment: Binding affinity to human partial length BRWD1 (A1310 to E1430 residues) expressed in Escherichia coli BL21 cells assessed as residual binding level at 1 uM measured after 1 hr by quantitative PCR based BROMOscan assay relative to control
Procedure, shortened: (§1)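 A BROMOScan competition-binding panel of 32 bromodomains was run at a single 1 μM compound concentration. Results are primary-screen 'Percent Control', where lower values indicate stronger binding.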

Cytochrome P450 2D6 = Cytochrome P450 2D6 (Homo sapiens, UniProt P10635); experiment: Time-dependent inhibition of CYP2D6 in human liver microsomes at 10 uM using dextromethorphan as substrate preincubated up to 30 mins followed by NADPH generating system addition and measured after 10 mins; type: ADME
Procedure, shortened: (§2)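 Human liver microsomes 0.2 mg/mL, 100 mM phosphate pH 7.4, 10 μM test compound, preincubated 0, 5, 10 and 30 min at 37 °C; then NADPH plus probe cocktail (5 μM midazolam, 50 μM testosterone, 5 μM dextromethorphan, 10 μM diclofenac, 50 μM phenacetin, 50 μM S-(+)-mephenytoin) added; 10 min reaction; kobs in units of 10^-4/min.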

Cytochrome P450 3A4 = Cytochrome P450 3A4 (Homo sapiens, UniProt P08684); experiment: Time-dependent inhibition of CYP3A4 in human liver microsomes at 10 uM using midazolam or testosterone as substrate preincubated up to 30 mins followed by NADPH generating system addition and measured after 10 mins; type: ADME; procedure, shortened: as §2
[2] = molecular target: T1, Bromodomain-containing protein 4 (Homo sapiens, UniProt O60885); experiment: Displacement of 5-FITC labelled (+)-JQ1 from His6-tagged human BRD4 bromodomain 1 expressed in Escherichia coli BL21(DE3) )-codon plus-RIL cells incubated for 4 hrs in dark condition by fluorescence anisotropy binding assay
[3] = Cmax in ICR mouse at 10 mg/kg, po administered via gavage measured after 0.25 to 24 hrs by UPLC/MS analysis; type: ADME, organism-based; set-up: dose 10 mg/kg, route oral; conditions: in vivo
Procedure, shortened: (§3)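 Male ICR mice dosed orally in 1% DMSO/0.5% HPMC vehicle; plasma or brain drug levels used to derive Tmax, Cmax, AUC0-t, AUC0-inf and T1/2.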

[4] = AUC (0 to t) in ICR mouse at 10 mg/kg, po administered via gavage measured after 0.25 to 24 hrs by UPLC/MS analysis; type: ADME, organism-based; set-up: time 0.25-24 hr, dose 10 mg/kg, route oral; conditions: in vivo
Procedure, shortened: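 Male ICR mice were dosed orally in 1% DMSO/0.5% HPMC vehicle. Plasma (and brain, where stated) concentrations gave Tmax, Cmax, T1/2, AUC0-t and AUC0-inf.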

[5] = Half life in ICR mouse at 10 mg/kg, po administered via gavage measured after 0.25 to 24 hrs by UPLC/MS analysis; type: ADME, organism-based; conditions: in vivo; procedure, shortened: as §3
[6] = molecular target: Bromodomain testis-specific protein (Homo sapiens) (UniProt Q58F21); experiment: Binding affinity to human partial length BRDT bromodomain 2 (K250 to E382 residues) expressed in Escherichia coli BL21 cells assessed as residual binding level at 1 uM measured after 1 hr by quantitative PCR based BROMOscan assay relative to control; procedure, shortened: as §1
[7] = molecular target: T1, Bromodomain-containing protein 4; experiment: Binding affinity to human partial length BRD4 bromodomain 2 long isoform (K333 to E460 residues) expressed in Escherichia coli BL21 cells assessed as residual binding level at 1 uM measured after 1 hr by quantitative PCR based BROMOscan assay relative to control; procedure, shortened: as §1
[8] = molecular target: Bromodomain adjacent to zinc finger domain protein 2B (Homo sapiens) (UniProt Q9UIF8); experiment: Binding affinity to human partial length BAZ2B (S2054 to S2168 residues) expressed in Escherichia coli BL21 cells assessed as residual binding level at 1 uM measured after 1 hr by quantitative PCR based BROMOscan assay relative to control; procedure, shortened: as §1
[9] = molecular target: ATPase family AAA domain-containing protein 2 (Homo sapiens) (UniProt Q6PL18); experiment: Binding affinity to human partial length ATAD2A (Q981 to R1108 residues) expressed in Escherichia coli BL21 cells assessed as residual binding level at 1 uM measured after 1 hr by quantitative PCR based BROMOscan assay relative to control; procedure, shortened: as §1
[10] = molecular target: Bromodomain-containing protein 7 (Homo sapiens) (UniProt Q9NPI1); experiment: Binding affinity to human partial length BRD7 (L125 to R254 residues) expressed in […] assessed as residual binding level at 1 uM measured after 1 hr by quantitative PCR based BROMOscan assay relative to control; procedure, shortened: as §1
MV4-11 [11] = experiment: Antiproliferative activity against human MV4-11 cells after 72 hrs by CCK8 or SRB assay; type: functional, cell-based
NCI-H1299 = experiment: Antiproliferative activity against human NCI-H1299 cells after 72 hrs by CCK8 or SRB assay; type: functional, cell-based
MDA-MB-468 = experiment: Antiproliferative activity against human MDA-MB-468 cells after 72 hrs by CCK8 or SRB assay; type: functional, cell-based
HuTu80 = experiment: Antiproliferative activity against human HuTu 80 cells after 72 hrs by CCK8 or SRB assay; type: functional, cell-based
MV4-11 [12] = experiment: Induction of apoptosis in human MV4-11 cells assessed as reduction in c-IAP1 level after 24 hrs by Western blot analysis; type: functional, cell-based
RKO = experiment: Induction of cell cycle arrest in human RKO cells assessed as increase in accumulation at G1 phase at 100 nM after 24 hrs by propidium iodide staining based flow cytometric analysis; type: functional
[13] = Clearance in dog liver microsomes; type: ADME, Canis lupus familiaris, Microsome; conditions: read-out: CLH
[14] = Tmax in rat plasma at 50 mg/kg, po; type: ADME, organism-based
Procedure, shortened: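 Rats dosed orally at 50 mg/kg in 1% DMSO/0.5% HPMC; drug measured in plasma and brain.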

[15] = Tmax in ICR mouse plasma at 100 mg/kg, po administered via gavage measured after 0.25 to 24 hrs by UPLC/MS analysis; type: ADME, organism-based
Procedure, shortened: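 Male ICR mice dosed orally (3, 10 or 100 mg/kg, per line) in 1% DMSO/0.5% HPMC vehicle; plasma drug levels measured.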

[16] = AUC (0 to t) in rat brain at 50 mg/kg, po; type: ADME, organism-based
Procedure, shortened: (§4)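 Compound was given orally or intravenously in 1% DMSO/0.5% HPMC vehicle. Concentrations in plasma, or in brain where stated, gave Tmax, Cmax, T1/2, AUC0-t and AUC0-inf.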

[17] = AUC (0 to infinity) in rat brain at 50 mg/kg, po; type: ADME, organism-based; set-up: dose 50 mg/kg, time infinity, route oral; procedure, shortened: as §4
[18] = AUC (0 to infinity) in rat plasma at 3 mg/kg, iv; type: ADME, organism-based; set-up: dose 3 mg/kg, route intravenous, time infinity; procedure, shortened: as §4
[19] = Half life in ICR mouse brain at 50 mg/kg, po administered via gavage measured after 0.25 to 24 hrs by UPLC/MS analysis; type: ADME, organism-based; procedure, shortened: as §3
[20] = Half life in rat brain at 50 mg/kg, po; type: ADME, organism-based
[21] = Half life in ICR mouse plasma at 100 mg/kg, po administered via gavage measured after 0.25 to 24 hrs by UPLC/MS analysis; type: ADME, organism-based; procedure, shortened: as §3
[22] = Half life in rat plasma at 10 mg/kg, po; type: ADME, organism-based
[23] = molecular target: Serine/threonine-protein kinase PLK1 (Homo sapiens) (UniProt P53350); experiment: Inhibition of full-length recombinant human His-tagged PLK1 expressed in baculovirus expression system at 10 uM using Ser/Thr 16 Peptide as substrate after 60 mins by Z-LYTE assay relative to control
Sequence of Serine/threonine-protein kinase PLK1 (Homo sapiens) (P53350 whole entry): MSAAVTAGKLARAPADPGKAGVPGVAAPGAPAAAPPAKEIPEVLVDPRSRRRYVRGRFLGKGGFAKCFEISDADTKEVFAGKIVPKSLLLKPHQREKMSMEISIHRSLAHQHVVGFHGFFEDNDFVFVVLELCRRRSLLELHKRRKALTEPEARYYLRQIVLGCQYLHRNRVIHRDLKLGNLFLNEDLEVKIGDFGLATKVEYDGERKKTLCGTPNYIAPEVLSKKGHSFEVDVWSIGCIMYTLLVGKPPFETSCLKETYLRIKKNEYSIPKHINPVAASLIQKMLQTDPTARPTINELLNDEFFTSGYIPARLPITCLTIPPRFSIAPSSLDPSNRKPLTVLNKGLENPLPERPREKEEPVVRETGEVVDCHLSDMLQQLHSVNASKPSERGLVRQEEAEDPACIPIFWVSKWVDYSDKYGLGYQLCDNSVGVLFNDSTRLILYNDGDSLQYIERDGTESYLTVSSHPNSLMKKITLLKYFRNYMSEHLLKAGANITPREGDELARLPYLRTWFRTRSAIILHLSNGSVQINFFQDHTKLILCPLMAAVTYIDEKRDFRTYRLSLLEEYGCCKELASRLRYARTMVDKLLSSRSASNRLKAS

Sequence of Cytochrome P450 3A4 (P08684 whole entry): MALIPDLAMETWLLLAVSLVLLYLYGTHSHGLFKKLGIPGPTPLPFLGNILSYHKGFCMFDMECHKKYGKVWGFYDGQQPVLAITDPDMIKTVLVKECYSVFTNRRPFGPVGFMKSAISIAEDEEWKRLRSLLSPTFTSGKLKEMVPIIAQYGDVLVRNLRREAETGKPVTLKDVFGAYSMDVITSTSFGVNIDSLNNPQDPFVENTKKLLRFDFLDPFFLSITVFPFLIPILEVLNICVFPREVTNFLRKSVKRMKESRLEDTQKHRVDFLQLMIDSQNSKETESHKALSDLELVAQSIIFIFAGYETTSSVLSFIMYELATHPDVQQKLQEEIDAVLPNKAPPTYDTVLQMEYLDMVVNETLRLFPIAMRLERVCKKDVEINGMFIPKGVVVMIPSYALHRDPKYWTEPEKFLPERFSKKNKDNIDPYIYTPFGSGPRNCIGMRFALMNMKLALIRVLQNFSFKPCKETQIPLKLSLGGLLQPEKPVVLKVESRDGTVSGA
Sequence of Cytochrome P450 2D6 (P10635 whole entry): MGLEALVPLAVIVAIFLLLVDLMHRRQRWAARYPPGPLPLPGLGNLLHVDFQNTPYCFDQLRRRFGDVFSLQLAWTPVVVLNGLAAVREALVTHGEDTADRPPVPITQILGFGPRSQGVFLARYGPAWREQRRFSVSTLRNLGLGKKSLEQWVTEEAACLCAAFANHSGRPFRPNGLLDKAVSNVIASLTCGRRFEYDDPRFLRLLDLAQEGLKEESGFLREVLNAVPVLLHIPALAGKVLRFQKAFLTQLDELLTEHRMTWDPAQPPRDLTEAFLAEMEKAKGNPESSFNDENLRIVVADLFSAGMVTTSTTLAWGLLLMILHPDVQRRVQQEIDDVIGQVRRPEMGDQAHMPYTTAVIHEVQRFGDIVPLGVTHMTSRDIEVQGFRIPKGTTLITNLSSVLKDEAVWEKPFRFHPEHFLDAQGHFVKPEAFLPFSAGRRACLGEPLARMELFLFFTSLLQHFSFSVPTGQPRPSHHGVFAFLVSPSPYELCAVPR
Sequence of Bromodomain-containing protein 7 (Homo sapiens) (Q9NPI1 whole entry, the tested form may be a part): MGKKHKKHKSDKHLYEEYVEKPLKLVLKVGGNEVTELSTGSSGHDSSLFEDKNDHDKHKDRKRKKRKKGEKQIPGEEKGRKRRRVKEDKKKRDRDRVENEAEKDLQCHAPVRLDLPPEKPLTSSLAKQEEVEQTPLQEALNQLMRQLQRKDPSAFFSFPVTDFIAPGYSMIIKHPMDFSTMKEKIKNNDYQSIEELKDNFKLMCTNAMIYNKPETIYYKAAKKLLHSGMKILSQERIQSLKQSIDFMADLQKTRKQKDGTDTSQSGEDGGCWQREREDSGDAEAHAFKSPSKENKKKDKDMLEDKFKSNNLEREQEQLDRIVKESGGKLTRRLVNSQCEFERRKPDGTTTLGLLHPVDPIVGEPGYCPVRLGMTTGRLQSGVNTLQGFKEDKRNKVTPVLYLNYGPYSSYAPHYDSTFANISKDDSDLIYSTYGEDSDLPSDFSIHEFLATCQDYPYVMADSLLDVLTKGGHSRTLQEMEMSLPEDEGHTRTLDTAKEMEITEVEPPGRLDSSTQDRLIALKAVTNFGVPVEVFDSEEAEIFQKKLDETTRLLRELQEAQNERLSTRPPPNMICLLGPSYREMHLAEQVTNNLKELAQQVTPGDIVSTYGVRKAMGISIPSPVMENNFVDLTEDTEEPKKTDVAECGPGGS
Sequence of ATPase family AAA domain-containing protein 2 (Homo sapiens) (Q6PL18 whole entry, the tested form may be a part): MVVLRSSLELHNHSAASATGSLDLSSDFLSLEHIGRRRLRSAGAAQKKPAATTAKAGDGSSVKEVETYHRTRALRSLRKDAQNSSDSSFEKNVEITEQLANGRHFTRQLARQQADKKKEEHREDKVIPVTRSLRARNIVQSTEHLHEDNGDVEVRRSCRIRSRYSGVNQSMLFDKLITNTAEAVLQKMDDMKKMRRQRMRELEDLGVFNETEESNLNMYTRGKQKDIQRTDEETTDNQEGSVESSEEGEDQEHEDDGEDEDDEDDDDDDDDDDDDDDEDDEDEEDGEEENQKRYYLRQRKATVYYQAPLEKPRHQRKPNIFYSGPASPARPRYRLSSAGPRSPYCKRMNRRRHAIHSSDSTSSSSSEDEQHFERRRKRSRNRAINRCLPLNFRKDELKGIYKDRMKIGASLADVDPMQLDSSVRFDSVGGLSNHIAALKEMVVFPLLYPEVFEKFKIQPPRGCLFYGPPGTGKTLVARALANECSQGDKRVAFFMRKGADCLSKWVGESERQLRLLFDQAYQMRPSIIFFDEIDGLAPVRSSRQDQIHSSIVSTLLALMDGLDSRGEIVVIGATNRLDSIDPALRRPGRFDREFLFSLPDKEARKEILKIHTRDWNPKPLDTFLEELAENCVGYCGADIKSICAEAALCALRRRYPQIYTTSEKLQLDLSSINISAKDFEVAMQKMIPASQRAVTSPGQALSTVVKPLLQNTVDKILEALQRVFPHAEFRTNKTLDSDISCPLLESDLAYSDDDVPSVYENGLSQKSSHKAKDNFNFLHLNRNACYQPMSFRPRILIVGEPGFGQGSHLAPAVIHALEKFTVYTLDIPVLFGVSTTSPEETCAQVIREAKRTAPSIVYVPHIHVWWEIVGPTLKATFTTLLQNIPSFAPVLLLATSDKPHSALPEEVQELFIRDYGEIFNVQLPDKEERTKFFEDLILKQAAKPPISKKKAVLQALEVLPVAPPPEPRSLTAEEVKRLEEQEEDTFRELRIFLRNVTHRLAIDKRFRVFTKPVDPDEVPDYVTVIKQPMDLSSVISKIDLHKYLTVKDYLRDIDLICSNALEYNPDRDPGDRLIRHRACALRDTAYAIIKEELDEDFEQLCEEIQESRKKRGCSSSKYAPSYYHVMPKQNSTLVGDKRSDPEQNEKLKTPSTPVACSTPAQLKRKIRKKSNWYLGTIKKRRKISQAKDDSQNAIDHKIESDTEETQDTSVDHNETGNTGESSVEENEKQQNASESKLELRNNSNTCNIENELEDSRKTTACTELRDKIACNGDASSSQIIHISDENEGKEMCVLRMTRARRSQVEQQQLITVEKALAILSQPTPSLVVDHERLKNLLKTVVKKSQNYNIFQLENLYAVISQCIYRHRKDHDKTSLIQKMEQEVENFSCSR

Cc1ccc(-n2nc(C(=O)N3C[C@@H](C)N[C@@H](C)C3)nc2-c2ccc3c(c2)N(C2CCCC2)[C@H](C)C(=O)N3C)cc1
Activity [1]: 70 to 100% | TDI (Cytochrome P450 2D6): Not Active | TDI (Cytochrome P450 3A4): 8 ×10⁻⁴ /min | IC50 [2]: 5.3 nM | Cmax [3]: 1900 ng/mL | AUC(0-t) [4]: 7380 ng·h/mL | half-life [5]: 2.1 h | Activity [6]: < 5% | Activity [7]: < 5% | Activity [8]: 70 to 100% | Activity [9]: 70 to 100% | Activity [10]: 70 to 100% | Activity (MV4-11 [11]): Active | Activity (NCI-H1299): Active | Activity (MDA-MB-468): Active | Activity (HuTu80): Active | Activity (MV4-11 [12]): Dose-dependent effect | Activity (RKO): Active | microsomal CLint [13]: 77 µL/min/mg | Tmax [14]: 0.4 h | Tmax [15]: 1.5 h | AUC(0-t) [16]: 331 ng·h/mL | AUC(0-inf) [17]: 399 ng·h/mL | AUC(0-inf) [18]: 2080 ng·h/mL | half-life [19]: 3 h | half-life [20]: 9.3 h | half-life [21]: 4.4 h | half-life [22]: 5 h | inhibition [23]: < 10%

Source: ChEMBL document CHEMBL4414574, “Structure-Based Discovery and Development of a Series of Potent and Selective Bromodomain and Extra-Terminal Protein Inhibitors” (J Med Chem, 2019)
